Measured values taken from ChEMBL document CHEMBL4765301, “Discovery of novel TNNI3K inhibitor suppresses pyroptosis and apoptosis in murine myocardial infarction injury” (Eur J Med Chem, 2020).
pIC50: −log10 of the molar value.

Assays:
[1] = molecular target: Vascular endothelial growth factor receptor 2 (Homo sapiens) (UniProt P35968); experiment: Inhibition of recombinant human KDR (790 to end residues) assessed as residual activity at 1 uM using myelin basic protein as substrate incubated for 40 mins by [gamma-33P]-ATP scintillation counting based radiometry assay relative to control
Vascular endothelial growth factor receptor 2 (Homo sapiens), sequence (P35968 whole entry): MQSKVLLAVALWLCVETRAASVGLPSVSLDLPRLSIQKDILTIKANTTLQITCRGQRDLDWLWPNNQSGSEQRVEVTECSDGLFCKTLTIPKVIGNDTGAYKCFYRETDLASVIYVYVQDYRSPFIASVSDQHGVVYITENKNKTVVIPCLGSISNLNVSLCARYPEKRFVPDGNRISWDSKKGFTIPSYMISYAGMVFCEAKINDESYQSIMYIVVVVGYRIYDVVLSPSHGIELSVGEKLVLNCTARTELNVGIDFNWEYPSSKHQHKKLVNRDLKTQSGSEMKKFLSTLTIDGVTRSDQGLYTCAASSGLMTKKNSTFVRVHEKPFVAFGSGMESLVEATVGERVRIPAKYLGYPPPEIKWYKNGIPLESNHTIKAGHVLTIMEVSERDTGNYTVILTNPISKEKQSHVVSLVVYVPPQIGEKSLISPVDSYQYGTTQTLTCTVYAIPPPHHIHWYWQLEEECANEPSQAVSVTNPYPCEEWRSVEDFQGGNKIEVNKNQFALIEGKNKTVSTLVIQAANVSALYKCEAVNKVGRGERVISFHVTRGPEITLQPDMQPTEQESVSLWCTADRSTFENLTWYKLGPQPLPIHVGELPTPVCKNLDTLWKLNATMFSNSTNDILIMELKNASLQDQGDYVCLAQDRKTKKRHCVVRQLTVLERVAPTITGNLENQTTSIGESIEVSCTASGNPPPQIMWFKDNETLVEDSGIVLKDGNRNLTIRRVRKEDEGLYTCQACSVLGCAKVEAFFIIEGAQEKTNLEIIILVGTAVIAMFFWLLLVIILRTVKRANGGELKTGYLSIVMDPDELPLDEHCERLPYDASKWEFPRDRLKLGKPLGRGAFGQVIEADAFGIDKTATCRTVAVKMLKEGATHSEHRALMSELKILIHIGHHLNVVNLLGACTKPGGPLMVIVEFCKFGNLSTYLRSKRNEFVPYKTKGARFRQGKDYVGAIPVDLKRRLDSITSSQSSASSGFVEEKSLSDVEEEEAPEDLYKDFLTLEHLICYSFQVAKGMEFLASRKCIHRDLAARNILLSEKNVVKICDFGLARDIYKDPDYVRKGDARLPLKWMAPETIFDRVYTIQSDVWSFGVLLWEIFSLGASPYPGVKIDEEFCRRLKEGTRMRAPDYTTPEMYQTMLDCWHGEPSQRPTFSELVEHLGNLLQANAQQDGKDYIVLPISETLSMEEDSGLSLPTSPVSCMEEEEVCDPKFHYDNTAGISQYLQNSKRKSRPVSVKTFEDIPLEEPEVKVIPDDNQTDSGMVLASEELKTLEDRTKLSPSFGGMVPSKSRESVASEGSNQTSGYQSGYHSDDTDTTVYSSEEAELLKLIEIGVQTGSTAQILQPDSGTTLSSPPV

[2] = molecular target: Vascular endothelial growth factor receptor 1 (Homo sapiens) (UniProt P17948); experiment: Inhibition of recombinant human FLT1 (783 to end residues) assessed as residual activity at 1 uM using KKKSPGEYVNIEFG as substrate incubated for 40 mins by [gamma-33P]-ATP scintillation counting based radiometry assay relative to control
Vascular endothelial growth factor receptor 1 (Homo sapiens), sequence (P17948 whole entry): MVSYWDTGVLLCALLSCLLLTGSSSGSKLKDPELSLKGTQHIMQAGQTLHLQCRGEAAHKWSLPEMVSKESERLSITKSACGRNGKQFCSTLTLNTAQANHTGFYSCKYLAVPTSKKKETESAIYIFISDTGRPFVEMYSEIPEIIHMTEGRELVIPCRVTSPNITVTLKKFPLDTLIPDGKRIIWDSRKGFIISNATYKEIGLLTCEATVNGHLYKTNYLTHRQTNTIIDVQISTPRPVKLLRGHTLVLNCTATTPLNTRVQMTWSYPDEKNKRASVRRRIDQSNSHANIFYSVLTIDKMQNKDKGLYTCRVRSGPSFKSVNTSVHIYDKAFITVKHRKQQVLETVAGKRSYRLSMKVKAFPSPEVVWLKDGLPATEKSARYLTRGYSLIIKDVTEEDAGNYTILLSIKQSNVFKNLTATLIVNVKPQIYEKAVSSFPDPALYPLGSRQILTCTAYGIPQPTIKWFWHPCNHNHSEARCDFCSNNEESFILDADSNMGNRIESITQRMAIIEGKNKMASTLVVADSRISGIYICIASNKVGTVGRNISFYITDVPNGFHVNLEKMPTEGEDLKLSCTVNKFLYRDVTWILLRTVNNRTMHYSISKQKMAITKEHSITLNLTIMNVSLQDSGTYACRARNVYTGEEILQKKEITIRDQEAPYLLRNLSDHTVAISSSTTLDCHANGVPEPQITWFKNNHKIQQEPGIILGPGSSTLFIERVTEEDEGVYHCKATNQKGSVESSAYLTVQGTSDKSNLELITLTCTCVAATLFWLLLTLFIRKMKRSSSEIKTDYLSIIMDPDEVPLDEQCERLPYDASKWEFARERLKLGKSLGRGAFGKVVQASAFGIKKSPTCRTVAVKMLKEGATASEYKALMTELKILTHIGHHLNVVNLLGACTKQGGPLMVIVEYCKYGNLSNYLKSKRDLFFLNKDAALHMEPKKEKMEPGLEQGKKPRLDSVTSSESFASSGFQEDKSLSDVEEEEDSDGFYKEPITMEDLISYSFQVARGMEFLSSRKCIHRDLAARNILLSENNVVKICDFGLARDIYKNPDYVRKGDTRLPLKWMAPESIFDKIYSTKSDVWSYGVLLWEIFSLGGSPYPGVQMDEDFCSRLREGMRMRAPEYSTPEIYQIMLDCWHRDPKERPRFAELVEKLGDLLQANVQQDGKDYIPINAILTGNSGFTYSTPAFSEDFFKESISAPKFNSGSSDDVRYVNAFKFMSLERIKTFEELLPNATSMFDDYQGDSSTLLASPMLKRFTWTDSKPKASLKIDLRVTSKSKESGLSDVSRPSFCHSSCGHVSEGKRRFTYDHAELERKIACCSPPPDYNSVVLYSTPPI

[3] = molecular target: Epidermal growth factor receptor (Homo sapiens) (UniProt P00533); experiment: Inhibition of recombinant human EGFR (696 to end residues) assessed as residual activity at 1 uM using poly(Glu, Tyr) 4:1 as substrate incubated for 40 mins by [gamma-33P]-ATP scintillation counting based radiometry assay relative to control
Epidermal growth factor receptor (Homo sapiens), sequence (P00533 whole entry): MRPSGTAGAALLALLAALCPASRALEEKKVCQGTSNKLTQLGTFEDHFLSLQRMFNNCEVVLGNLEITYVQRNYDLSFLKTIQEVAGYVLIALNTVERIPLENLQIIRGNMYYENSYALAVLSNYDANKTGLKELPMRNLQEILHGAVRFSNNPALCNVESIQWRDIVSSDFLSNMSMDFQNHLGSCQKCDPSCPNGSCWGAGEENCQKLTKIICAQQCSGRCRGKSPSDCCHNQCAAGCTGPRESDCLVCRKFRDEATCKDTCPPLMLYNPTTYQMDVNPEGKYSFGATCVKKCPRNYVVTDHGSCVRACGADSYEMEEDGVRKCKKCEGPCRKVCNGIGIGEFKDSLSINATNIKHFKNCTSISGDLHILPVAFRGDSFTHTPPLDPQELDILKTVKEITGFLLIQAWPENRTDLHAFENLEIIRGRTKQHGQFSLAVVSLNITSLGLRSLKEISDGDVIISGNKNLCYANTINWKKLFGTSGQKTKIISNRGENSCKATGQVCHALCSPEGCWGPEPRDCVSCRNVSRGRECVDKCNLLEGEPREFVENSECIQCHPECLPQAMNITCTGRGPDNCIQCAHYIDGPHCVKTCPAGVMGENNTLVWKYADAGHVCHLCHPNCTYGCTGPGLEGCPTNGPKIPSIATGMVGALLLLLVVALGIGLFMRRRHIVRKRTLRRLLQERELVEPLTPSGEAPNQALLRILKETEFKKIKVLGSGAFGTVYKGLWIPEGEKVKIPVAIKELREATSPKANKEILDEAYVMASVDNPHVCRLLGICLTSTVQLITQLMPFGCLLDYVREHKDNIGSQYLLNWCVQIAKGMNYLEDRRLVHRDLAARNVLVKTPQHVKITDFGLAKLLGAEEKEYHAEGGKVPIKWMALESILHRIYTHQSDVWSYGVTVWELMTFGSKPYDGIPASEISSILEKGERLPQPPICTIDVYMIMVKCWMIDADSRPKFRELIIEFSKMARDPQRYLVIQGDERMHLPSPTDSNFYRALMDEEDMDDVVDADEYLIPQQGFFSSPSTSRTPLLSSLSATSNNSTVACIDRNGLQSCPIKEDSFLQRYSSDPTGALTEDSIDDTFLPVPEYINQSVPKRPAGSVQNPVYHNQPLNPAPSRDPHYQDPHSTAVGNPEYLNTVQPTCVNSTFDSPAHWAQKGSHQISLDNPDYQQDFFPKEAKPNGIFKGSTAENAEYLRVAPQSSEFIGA

[4] = molecular target: T1, Serine/threonine-protein kinase TNNI3K (Homo sapiens, UniProt Q59H18); experiment: Inhibition of TNNI3K (unknown origin) using biotinylated CTnI as substrate by HTRF analysis
T1 sequence (Q59H18 whole entry): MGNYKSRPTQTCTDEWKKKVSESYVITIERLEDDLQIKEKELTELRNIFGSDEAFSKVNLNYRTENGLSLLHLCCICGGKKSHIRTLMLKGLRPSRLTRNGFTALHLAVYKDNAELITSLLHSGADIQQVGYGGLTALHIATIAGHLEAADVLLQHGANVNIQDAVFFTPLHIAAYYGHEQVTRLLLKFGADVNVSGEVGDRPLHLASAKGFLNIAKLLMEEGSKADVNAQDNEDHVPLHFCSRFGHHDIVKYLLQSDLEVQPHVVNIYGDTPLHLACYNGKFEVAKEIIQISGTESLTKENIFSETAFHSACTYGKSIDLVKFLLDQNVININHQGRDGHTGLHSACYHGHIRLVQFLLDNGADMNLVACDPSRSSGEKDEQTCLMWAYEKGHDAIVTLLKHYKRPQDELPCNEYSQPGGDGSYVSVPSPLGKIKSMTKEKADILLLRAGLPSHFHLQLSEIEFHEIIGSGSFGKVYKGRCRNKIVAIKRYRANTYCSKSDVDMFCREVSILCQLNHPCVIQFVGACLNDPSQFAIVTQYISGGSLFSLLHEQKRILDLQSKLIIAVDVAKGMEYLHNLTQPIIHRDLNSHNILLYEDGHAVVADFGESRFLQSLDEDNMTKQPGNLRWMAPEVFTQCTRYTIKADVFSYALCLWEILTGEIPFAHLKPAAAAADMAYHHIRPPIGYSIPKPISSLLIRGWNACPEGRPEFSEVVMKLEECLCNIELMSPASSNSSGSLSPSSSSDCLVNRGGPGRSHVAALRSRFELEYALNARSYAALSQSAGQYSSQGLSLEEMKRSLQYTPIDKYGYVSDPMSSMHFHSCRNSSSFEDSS
Method in brief: (§1)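 TNNI3K was assayed by HTRF using a GST-tagged TNNI3K kinase domain and a biotinylated cardiac troponin I substrate peptide, followed by the two HTRF detection reagents. Compounds were screened at 1.0 µM, then IC50s were determined.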

H9c2 [5] = experiment: Cytoprotective activity against OGD-induced cell death in rat H9c2 cells assessed as cell viability at 1 uM incubated for 24 hrs by MTT assay (reference value: 42.08 to 49.11 %); type: functional; conditions: read-out: Activity
[6] = molecular target: Receptor tyrosine-protein kinase erbB-2 (Homo sapiens) (UniProt P04626); experiment: Inhibition of recombinant human HER2 (676 to end residues) assessed as residual activity at 1 uM using poly(Glu, Tyr) 4:1 as substrate incubated for 40 mins by [gamma-33P]-ATP scintillation counting based radiometry assay relative to control
[7] = molecular target: T2, Serine/threonine-protein kinase TNNI3K (Homo sapiens) (UniProt Q59H18); experiment: Inhibition of TNNI3K (unknown origin) assessed as residual activity at 1 uM using biotinylated CTnI as substrate by HTRF analysis relative to control; method in brief: as §1
T2 sequence (whole entry): T1 sequence (Q59H18 whole entry)

H9c2 [8] = experiment: Cytoprotective activity against OGD-induced cell death in rat H9c2 cells assessed as cell viability at 10 uM incubated for 24 hrs by MTT assay (reference value: 42.08 to 49.11 %); type: functional; conditions: read-out: Activity

| Activity [1] | Activity [2] | Activity [3] | pIC50 [4] | Activity [6] | Activity [7] | Structure (SMILES) | viability at 1 µM (H9c2 [5]) | viability at 10 µM (H9c2 [8]) |
| --- | --- | --- | --- | --- | --- | --- | --- | --- |
| 89% | 105% | 93% | 6.25 | 95% | 37% | CN1CCc2c(sc3ncnc(Nc4ccc(N(C)C)c(NC(=O)c5ccco5)c4)c23)C1 | 59.6% | 85.6% |
| 88% | 100% | 90% | 6.19 | 107% | 33% | CN1CCN(CCCN2CCc3c(sc4ncnc(Nc5ccc(N(C)C)c(NC(=O)c6ccco6)c5)c34)C2)CC1 | 61.1% | 79.9% |
| 92% | 96% | 100% | 6.14 | 91% | 35% | CN(C)c1ccc(Nc2ncnc3sc4c(c23)CCNC4)cc1NC(=O)c1ccco1 | 54.1% | 71% |
